According to ChEMBL document CHEMBL1140074, “Aminoacyl-anthraquinone conjugates as telomerase inhibitors: synthesis, biophysical and biological evaluation” (J Med Chem, 2008):
pEC50, pIC50: −log10 of the molar value.

Columns and labels:
[1] = tested on: HeLa; assay: Cytotoxicity against human HeLa cells expressing telomerase after 96 hrs by MTT assay; type: functional, cell-based
In short: (§1)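 Cells grown in DMEM with 10% heat-inactivated FCS, penicillin/streptomycin, 37 °C, 5% CO2. Plated at 10000 cells/well and left overnight, then exposed to eight serial dilutions in triplicate for 96 h. MTT added to 0.8 mg/mL final for 2 h, formazan dissolved in DMSO, absorbance read at 540 nm. IC50 from sigmoidal dose-response fits.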

[2] = species on record: Homo sapiens; assay: Binding affinity to human telomeric DNA sequence assessed as stabilization of G-quadruplex at 1 uM by thermal denaturation
In short: (§2)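 Fluorescence melting in a LightCycler of 0.25 µM telomeric oligonucleotide HTS (5'-FAM, 3'-methyl red) in LiP buffer (10 mM LiOH, 50 mM KCl, pH 7.4 with H3PO4). Samples were denatured at 95 °C for 5 min, then cooled and reheated at 0.5 °C/min in 1 °C steps with 2 min equilibration per step. Excitation 488 nm, emission 520 nm. ΔTm was taken relative to ligand-free DNA.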

[3] = Cytotoxicity against human 293T cells expressing telomerase after 96 hrs by MTT assay; type: cell-based; conditions: HEK-293T; in short: as §1
[4] = biological target: DNA polymerase I, thermostable (Thermus aquaticus, UniProt P19821); assay: Inhibition of Taq polymerase
In short: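 PCR with 2.5 ng pBR322 template and primers Tup/Tdown (0.5 µM) amplifying plasmid bases 906-1064. Compounds tested from 20 nM to 40 µM. Run 25 cycles of 94 °C, 65 °C and 72 °C (30 s each). Products resolved on 2% agarose in TBE and stained with ethidium bromide.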

[5] = biological target: Telomerase reverse transcriptase (Homo sapiens, UniProt O14746); assay: Inhibition of telomerase in human JR8 cells by TRAP assay; type: cell-based
In short: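 Telomerase source was a CHAPS lysate of exponentially growing JR8 cells (500 ng protein per reaction). Elongation 30 min at 30 °C, then 30 PCR cycles. Products run on 10% PAGE with phosphorimager read-out, in triplicate. Drug levels kept below those inhibiting Taq.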

[6] = species on record: Homo sapiens; assay: Binding affinity to human telomeric DNA sequence assessed as stabilization of G-quadruplex at 10 uM by thermal denaturation; in short: as §2

Chain of Telomerase reverse transcriptase (O14746 whole entry): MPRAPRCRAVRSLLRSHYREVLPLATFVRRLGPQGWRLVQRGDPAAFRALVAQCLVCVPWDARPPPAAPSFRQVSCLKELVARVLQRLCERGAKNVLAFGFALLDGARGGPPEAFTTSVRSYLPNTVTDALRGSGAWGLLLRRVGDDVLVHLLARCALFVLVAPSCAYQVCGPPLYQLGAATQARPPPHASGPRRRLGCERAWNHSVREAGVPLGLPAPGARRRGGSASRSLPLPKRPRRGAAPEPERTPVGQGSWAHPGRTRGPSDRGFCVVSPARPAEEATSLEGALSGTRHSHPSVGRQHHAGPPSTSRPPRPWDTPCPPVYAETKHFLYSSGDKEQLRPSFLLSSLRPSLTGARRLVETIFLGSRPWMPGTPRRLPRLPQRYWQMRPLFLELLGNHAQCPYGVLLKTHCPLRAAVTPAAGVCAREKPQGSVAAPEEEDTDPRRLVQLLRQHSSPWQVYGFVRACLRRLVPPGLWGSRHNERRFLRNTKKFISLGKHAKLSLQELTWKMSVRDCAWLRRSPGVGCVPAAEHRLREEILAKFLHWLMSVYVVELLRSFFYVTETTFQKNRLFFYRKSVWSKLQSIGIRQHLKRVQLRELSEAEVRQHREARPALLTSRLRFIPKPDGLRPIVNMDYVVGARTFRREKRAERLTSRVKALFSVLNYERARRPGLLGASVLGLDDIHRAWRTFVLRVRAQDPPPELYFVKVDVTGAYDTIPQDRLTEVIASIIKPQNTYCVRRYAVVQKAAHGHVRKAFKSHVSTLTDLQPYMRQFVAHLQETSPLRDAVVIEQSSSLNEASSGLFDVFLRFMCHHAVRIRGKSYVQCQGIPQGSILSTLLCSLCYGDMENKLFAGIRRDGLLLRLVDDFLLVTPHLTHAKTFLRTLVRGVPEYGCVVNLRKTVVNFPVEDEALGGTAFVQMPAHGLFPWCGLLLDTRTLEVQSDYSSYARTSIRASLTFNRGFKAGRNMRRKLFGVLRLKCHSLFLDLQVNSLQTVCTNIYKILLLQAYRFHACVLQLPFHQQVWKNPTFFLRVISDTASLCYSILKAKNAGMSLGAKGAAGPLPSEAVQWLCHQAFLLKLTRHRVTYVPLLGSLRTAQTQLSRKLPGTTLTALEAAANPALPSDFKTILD
Chain of DNA polymerase I, thermostable (P19821 whole entry): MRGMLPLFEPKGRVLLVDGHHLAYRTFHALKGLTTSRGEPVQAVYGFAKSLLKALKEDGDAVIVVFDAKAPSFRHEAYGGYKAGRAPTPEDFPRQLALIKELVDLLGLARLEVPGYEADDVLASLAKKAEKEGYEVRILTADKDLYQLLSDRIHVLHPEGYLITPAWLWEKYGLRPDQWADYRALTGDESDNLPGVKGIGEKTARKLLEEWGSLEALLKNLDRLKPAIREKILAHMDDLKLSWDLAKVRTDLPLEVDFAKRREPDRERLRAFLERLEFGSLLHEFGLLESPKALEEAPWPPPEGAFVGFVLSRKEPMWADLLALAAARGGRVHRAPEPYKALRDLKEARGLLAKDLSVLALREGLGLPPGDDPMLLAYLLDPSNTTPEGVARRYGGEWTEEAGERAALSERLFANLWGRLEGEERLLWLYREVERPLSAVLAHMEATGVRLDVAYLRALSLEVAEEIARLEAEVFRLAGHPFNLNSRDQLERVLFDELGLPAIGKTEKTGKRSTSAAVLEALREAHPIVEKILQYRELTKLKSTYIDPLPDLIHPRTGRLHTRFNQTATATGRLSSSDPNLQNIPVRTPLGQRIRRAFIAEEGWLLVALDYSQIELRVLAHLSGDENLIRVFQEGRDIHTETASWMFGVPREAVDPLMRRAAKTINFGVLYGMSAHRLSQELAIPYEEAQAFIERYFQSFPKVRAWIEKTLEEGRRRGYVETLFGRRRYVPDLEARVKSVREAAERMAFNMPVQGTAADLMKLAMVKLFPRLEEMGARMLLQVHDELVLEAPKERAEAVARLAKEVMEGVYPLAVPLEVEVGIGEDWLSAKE

SMILES	ΔTm [2] [°C]	pEC50 [4]	pEC50 [5]	ΔTm [6] [°C]	pIC50 [1]	pIC50 [3]
NCCNC(=O)c1ccc2c(c1)C(=O)c1ccc(C(=O)NCCN)cc1C2=O	2	4.70	5.30	9	4.40	4.07
NCCC(=O)Nc1ccc2c(c1)C(=O)c1cc(NC(=O)CCN)ccc1C2=O	11.3	5.00	5.92	23.4	4.24	4.10
NCCCC[C@H](N)C(=O)NCCC(=O)Nc1ccc2c(c1)C(=O)c1ccc(NC(=O)CCNC(=O)[C@@H](N)CCCCN)cc1C2=O	6.6	5.00	6.10	17.2	4.00	< 4.00
NCCC(=O)Nc1ccc2c(c1)C(=O)c1ccc(NC(=O)CCN)cc1C2=O	9.1	< 4.40	5.90	18.1	< 4.00	< 4.00
NCCNC(=O)c1ccc2c(c1)C(=O)c1cc(C(=O)NCCN)ccc1C2=O	3.3	< 4.40	4.82	12.9	4.00	4.00
NCCCC[C@H](N)C(=O)NCCNC(=O)c1ccc2c(c1)C(=O)c1cc(C(=O)NCCNC(=O)[C@@H](N)CCCCN)ccc1C2=O	5.2	< 4.40	5.52	14.7	4.08	< 4.00

Continued, in another order:

ΔTm [2] [°C]	pEC50 [4]	pEC50 [5]	ΔTm [6] [°C]	SMILES	pIC50 [1]	pIC50 [3]
0.1	< 4.40	4.60	3.6	NCC(=O)Nc1ccc2c(c1)C(=O)c1ccc(NC(=O)CN)cc1C2=O	4.12	< 4.00
6.1	< 4.40	5.00	15.6	O=C(CNC(=O)[C@@H]1CCCN1)Nc1ccc2c(c1)C(=O)c1ccc(NC(=O)CNC(=O)[C@@H]3CCCN3)cc1C2=O	4.48	< 4.00
12	5.30	6.10	> 17	NCCCC[C@H](N)C(=O)NCC(=O)Nc1ccc2c(c1)C(=O)c1ccc(NC(=O)CNC(=O)[C@@H](N)CCCCN)cc1C2=O	4.57	4.47
